ChEMBL document CHEMBL1135539, “Synthesis of ketone analogues of prolyl and pipecolyl ester FKBP12 ligands” (J Med Chem, 2002)

How the values were obtained:
Mus musculus [1] = assay: Concurrent % recovery of striatal dopaminergic innervation relative to MPTP-treated mice after subcutaneous administration at dose of 4 mg/kg.; assay type: functional, organism-based; set-up: dose 4 mg/kg
Outline: (§1)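 Mice lesioned with the dopaminergic neurotoxin MPTP, following an earlier-described protocol. The endpoint is striatal dopaminergic innervation. Drug is given either concurrently with MPTP or after the lesion. Values are expressed as % recovery relative to MPTP-lesioned animals that received no test drug.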

[2] = target: Peptidyl-prolyl cis-trans isomerase FKBP1A (Rattus norvegicus, UniProt Q62658); assay: In vitro inhibition of rotamase activity of FK506 binding protein 12
Mus musculus [3] = assay: Post-MPTP % recovery of striatal dopaminergic innervation relative to MPTP-treated mice after peroral administration at dose of 10 mg/kg; assay type: functional, organism-based; set-up: dose 10 mg/kg; outline: as §1

Chain of Peptidyl-prolyl cis-trans isomerase FKBP1A (Q62658 whole entry): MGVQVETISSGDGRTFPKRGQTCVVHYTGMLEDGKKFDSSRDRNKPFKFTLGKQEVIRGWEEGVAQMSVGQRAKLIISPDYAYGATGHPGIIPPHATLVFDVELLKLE

Row | SMILES | Recovery (Mus musculus [1]) | Ki [2] | Recovery (Mus musculus [3])
1 | CCC(C)(C)C(=O)C(=O)N1CCC[C@H]1C(=O)CCCCCc1ccccc1 | 46% | 3800 nM | 48%
2 | CCC(C)(C)C(=O)C(=O)N1CCC[C@H]1C(=O)CCCCc1c(F)c(F)c(C(F)(F)F)c(F)c1F | 7% | 130 nM | 27%
3 | O=C(C(=O)N1CCC[C@H]1C(=O)CCCCc1ccccc1)C1CCCCC1 | 37.6% | 310 nM | 62.2%
4 | CCC(C)(C)C(=O)C(=O)N1CCC[C@H]1C(=O)CCCCc1ccccc1 | 22.5% | 30 nM | –
5 | CCCCC(=O)[C@@H]1CCCN1C(=O)C(=O)C(C)(C)CC | – | 2000 nM | –
6 | CCC(C)(C)C(=O)C(=O)N1CCC[C@H]1C(=O)CCCCc1cccnc1 | 38% | – | 34%
7 | CCC(C)(C)C(=O)C(=O)N1CCCC[C@H]1C(=O)CCCCCc1ccccc1 | 46.3% | 3000 nM | –
8 | CCC(C)(C)C(=O)C(=O)N1CCCC[C@H]1C(=O)CCCCCc1cccnc1 | – | 900 nM | –
9 | CC(C)(C)C(=O)C(=O)N1CCCC[C@H]1C(=O)CCCCCc1ccccc1 | 50% | 290 nM | 36%
10 | CC(C)(C)C(=O)C(=O)N1CCC[C@H]1C(=O)CCCc1ccccc1 | 34% | 180 nM | 35%
11 | O=C(C(=O)N1CCC[C@H]1C(=O)CCCCc1ccccc1)c1ccccc1 | – | 10000 nM | –
12 | CCC(C)(C)C(=O)C(=O)N1CCCC[C@H]1C(=O)CCCc1ccccc1 | – | 10000 nM | –
13 | CCC(C)(C)C(=O)C(=O)N1CCC[C@H]1C(=O)CCCCc1ccc(O)cc1 | – | 240 nM | 33.5%
14 | CCCCC(=O)[C@@H]1CCCCN1C(=O)C(=O)C(C)(C)CC | – | 3400 nM | –
15 | CCC(C)(C)C(=O)C(=O)N1CCC[C@H]1C(=O)CCCC(c1ccc(F)cc1)c1ccc(F)cc1 | 41% | 460 nM | 54%
16 | CCC(C)(C)C(=O)C(=O)N1CCCC[C@H]1C(=O)CCCCc1ccccc1 | – | 790 nM | –
17 | CCC(C)(C)C(=O)C(=O)N1CCC[C@H]1C(=O)OCCCc1cccnc1 [GPI-1046] | 39% | 7.5 nM | 35%
